Screens: PubChem BioAssay, Sanford-Burnham Center for Chemical Genomics
hIAP act = increases human intestinal alkaline phosphatase activity. P09923. purified human IAP, CDP-Star luminescence, 30 min; active compounds read high; 1 = vehicle-only enzyme, 0 = enzyme-free background. activation factor at 10 µM. actives 0.16% (n = 330,000). AID 2524;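 active = activation factor of the enzyme at least 2-fold when tested at 20 µM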
Target sequence (P09923 whole entry, looked up): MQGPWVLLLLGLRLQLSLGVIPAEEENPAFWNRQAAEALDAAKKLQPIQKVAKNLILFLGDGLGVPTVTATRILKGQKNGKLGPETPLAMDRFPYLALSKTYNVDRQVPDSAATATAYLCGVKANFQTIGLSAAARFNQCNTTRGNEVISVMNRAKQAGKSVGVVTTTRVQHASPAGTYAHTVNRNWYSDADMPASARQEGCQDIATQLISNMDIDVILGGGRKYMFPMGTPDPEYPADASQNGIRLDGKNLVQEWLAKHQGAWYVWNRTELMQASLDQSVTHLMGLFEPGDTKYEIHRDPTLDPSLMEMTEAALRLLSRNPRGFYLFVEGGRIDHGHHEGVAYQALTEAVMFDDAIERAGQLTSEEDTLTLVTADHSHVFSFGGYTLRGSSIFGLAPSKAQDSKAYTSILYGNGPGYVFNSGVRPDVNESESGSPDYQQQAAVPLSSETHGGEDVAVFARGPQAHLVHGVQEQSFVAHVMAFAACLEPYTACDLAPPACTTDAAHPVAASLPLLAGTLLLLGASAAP
bIAP inh = blocks bovine intestinal alkaline phosphatase activity; purified bovine IAP, CDP-star luminescence, 30 min; inhibition, % at 20 µM; 190,000 tested, under 10 active; AID 1019;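 active = over 50% inhibition of intestinal alkaline phosphatase at 20 µM in the single-dose screen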
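System: purified bovine intestinal alkaline phosphatase (IAP) enzyme; Input: IAP diluted 1/65,000,000 in the well; Measured by: CDP-star luminescence signal; Compound dosing: 20 µM single dose; Incubation: 30 min reaction at room temperature.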
bIAP act = increases bovine intestinal alkaline phosphatase activity. purified bovine IAP, CDP-star luminescence, 30 min; active compounds read high; fold of DMSO-control signal, blank-subtracted. actives 0.17% (n = 200,000). activation factor at 20 µM. AID 1016;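 active = activation factor of 2 or more at 20 µM, a signal rise over negative controls twice the positive control's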
mIAP inh = mouse IAP inhibition | actives 0.2% (n = 330,000) | purified mouse IAP, CDP-Star luminescence, 30 min | inhibition, % at 10 µM;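 active = inhibition of at least 40% at 10 µM in the primary screen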
hIAP inh = blocks human intestinal alkaline phosphatase | P09923 | purified IAP, CDP-Star luminescence, 30 min | inhibition, % at 10 µM | actives 0.12% (n = 330,000) | AID 2544;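 active = inhibition reaching a set limit with compound at 10 µM in the primary screen, cut at about 35% in these data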
mIAP activ = mouse IAP activation | muIAP, CDP-Star luminescence, 30 min; active compounds read high; 1 = vehicle-only enzyme signal, 0 = enzyme-free wells | activation factor at 10 µM | actives 0.24% (n = 330,000);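 active = activation factor of at least 2 at 20 µM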
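System: mouse IAP enzyme. Reagent: CDP-Star chemiluminescent phosphatase substrate. Benchmarks: DMSO wells, no-enzyme wells. Times: 30 min enzyme-substrate-compound incubation at room temperature. Detection: luminescence from enzymatic CDP-Star hydrolysis. Doses: test compounds delivered from DMSO solution.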
Of the large screens only hits and unclear results are named; the others gave an inactive call. Hits are enriched below; roughly 0.77% of the tested compounds scored in any of these assays.

COc1ccc(C2C(C(=O)Nc3cc(OC)c(OC)c(OC)c3)c3ccccc3C(=O)N2C)cc1 (centres undefined)	bIAP act 2.2, mIAP activ 2
CCN(CC)CCCNC(=O)CNC(=S)N(CCCN1CCOCC1)Cc1cccs1	bIAP act 2.1
Cc1ccc(NC(=O)[C@@H]2CCC(=O)N2C2OC(=O)c3ccccc32)cc1Cl (some centres undefined)	none (no result: bIAP inh, bIAP act)
O=C(CCn1cccn1)N1CCCC(N2CCN(c3cccc(C(F)(F)F)c3)CC2)C1 (centres undefined)	none (no result: bIAP inh, bIAP act)
COc1ccc(-c2nnn(CC(=O)N(Cc3cccs3)C(C)C(=O)NC3CCCC3)n2)cc1OC (centres undefined)	none
CC1=C(C/C=C(\C)CCC[C@H](C)CCC[C@H](C)CCCC(C)C)C(=O)c2ccccc2C1=O	none (no result: bIAP inh, bIAP act)
CC(NC(=O)CN(C)Cc1nc2ccccc2c(=O)[nH]1)c1ccccc1 (centres undefined)	bIAP act 2.1
Cc1cccc(/C(N)=N/OC(=O)c2cccc3ccccc23)c1	hIAP inh 40 (no result: bIAP inh, bIAP act)
COCCOc1ccc(C(F)(F)F)cc1NC(=O)COC(=O)Cc1c[nH]c2ccccc12	none (no result: bIAP inh, bIAP act)
CCOc1ccccc1NC(=O)CSc1nnc(CCC(=O)Nc2ccccc2F)n1C	none (no result: bIAP inh, bIAP act)
CCn1c(C(O)c2ccc3c(c2)OCO3)nc2ccccc21 (centres undefined)	bIAP act 2.5
COc1ccc(NC(=O)Nc2ccc3c(c2)N(C)C(=O)CS3)cc1OC	mIAP activ 2.2
Cc1ccc(S(=O)(=O)N(C)C)cc1NC(=S)NC(C)CCCC(C)C (centres undefined)	mIAP activ 3.9
C=CCN1C(=O)/C(=C/c2ccc(-c3ccc(F)cc3)o2)SC1=S	hIAP inh 37 (no result: bIAP inh, bIAP act)
CN(C)S(=O)(=O)c1cccc(-c2nn(-c3ccccc3)cc2/C=C2\SC(=S)NC2=O)c1	bIAP act 2.1 (no result: hIAP act, mIAP inh, hIAP inh, mIAP activ)
COc1ccccc1Nc1nc(-c2cccs2)cs1	mIAP inh 43
C=CCn1c2ccccc2c2nnc(SCCCn3c(=O)[nH]c4ccccc43)nc21	bIAP act 2 (no result: hIAP act, mIAP inh, hIAP inh, mIAP activ)
O=C1/C(=C/c2ccc(O)c([N+](=O)[O-])c2)SC(=S)N1Cc1ccccc1	none
CC(Cc1cccs1)NC(=O)Nc1ccc(Cl)cc1 (centres undefined)	mIAP activ 2.3
COc1c(Cl)cc(C(=O)NN)cc1Cl	none
c1ccc(-c2nccc(-c3ccco3)n2)nc1	none
CS(=O)(=O)c1nc([N+](=O)[O-])nn1CCCc1ccccc1	none (no result: bIAP inh, bIAP act)
CCc1cccc(C)c1N1C(=O)CC(C)(C)CC1=O	none (no result: bIAP inh, bIAP act)
NS(=O)(=O)c1ccc(NC(=O)COC(=O)c2cnccn2)cc1	none
COc1ccc(Cl)cc1NC(=O)C(C)N1CCN(C/C=C/c2ccccc2)CC1 (centres undefined)	bIAP act 3.3
Cc1nn(C)c(C)c1CNC(=O)Nc1cccc(Cl)c1	none
CC(Cc1cccs1)NC(=S)Nc1ccccc1 (centres undefined)	none
COc1ccc(S(=O)(=O)N2CCOCC2)cc1NC(=O)c1ccncc1	none (no result: bIAP inh, bIAP act)
N/C(=N\OC(=O)c1cccc2ccccc12)c1cccc([N+](=O)[O-])c1	none
C[C@@H]1CN([C@H](C)CO)C(=O)c2cc(NC(=O)Nc3ccc(F)cc3)ccc2O[C@H]1CN(C)C(=O)Nc1ccc(C(F)(F)F)cc1	mIAP activ 2 (no result: bIAP inh, bIAP act)
COc1ccc(C(=O)N[C@H]2COC(C)(C)O[C@H]2c2ccccc2)cc1	none
O=C(CSc1nnc(-c2ccc3c(c2)OCO3)o1)Nc1c(F)cccc1F	mIAP inh 55 (no result: bIAP inh, bIAP act)
Cc1c(C(=O)N2CCN(c3ccc(F)cc3)CC2)sc2nc3n(c(=O)c12)CCC3	none (no result: bIAP inh, bIAP act)
CCC(C)N(C(=O)Cn1nnc2ccccc21)C(C(=O)Nc1ccc(F)cc1)c1cccc(OC)c1 (centres undefined)	mIAP activ 2.3
O=C(Nc1ccccc1)Nc1ccc(-n2ccc(C(F)(F)F)n2)cc1	mIAP activ 2.4 (no result: bIAP inh, bIAP act)
CC(=O)NC(=S)NNC(=O)CCc1ccccc1	bIAP act 2.2
Cc1cccc(N=C2NC(=O)/C(=C/C=C/c3ccco3)S2)c1	none (no result: hIAP act, mIAP inh, hIAP inh, mIAP activ)
COC(=O)c1ccc(OC(=O)/C=C/c2ccco2)cc1	none (no result: bIAP inh, bIAP act)
COc1ccc(/C=N/NC(=O)C(=O)Nc2ccccn2)cc1OC	none
O=C(/C=C/c1ccc(O)c(O)c1)c1ccccc1O	hIAP inh 70 (no result: bIAP inh, bIAP act)
COc1ccc(C(C(=O)NC2CCCC2)N(Cc2ccc(F)cc2)C(=O)c2ccn[nH]2)cc1OC (centres undefined)	bIAP act 2.1
COC(=O)c1ccc(NC(=O)Nc2ccc(F)cc2)cc1	none
